ChEMBL document CHEMBL3352515, “Design, synthesis, antiviral and cytostatic activity of ω-(1H-1,2,3-triazol-1-yl)(polyhydroxy)alkylphosphonates as acyclic nucleotide analogues” (Bioorg Med Chem, 2014)
Activity calls are given as the source filed them. No cut-off for these calls is given here.

How the values were obtained:
[1] = tested on: Respiratory syncytial virus; test: Antiviral activity against Respiratory syncytial virus infected in HeLa cells assessed as inhibition of virus-induced cytopathogenicity; type: functional, organism-based
How it was run: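 Confluent host-cell monolayers in 96-well plates were inoculated with 100 CCID₅₀ of virus while exposed to a range of test compound concentrations. Cytopathic effect was scored once it was complete in untreated infected controls. EC₅₀ is the concentration that reduces virus-induced cytopathogenicity by 50%.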

CCRF-CEM = test: Cytostatic activity against human CEM cells assessed as inhibition of proliferation after 72 hrs by Coulter cell counting method; type: functional, cell-based
How it was run: (§1)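 (5–7.5) × 10⁴ tumor cells per well were exposed to test compound at 37 °C in humidified CO₂. Incubation ran 48 h for L1210 and 72 h for CEM and HeLa. Cells were then counted in a Coulter counter. IC₅₀ is the concentration that inhibits cell proliferation by 50%.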

L1210 = test: Cytostatic activity against mouse L1210 cells assessed as inhibition of proliferation after 48 hrs by Coulter cell counting method; type: functional, cell-based; settings: L1210, 48 h; how it was run: as §1
HeLa = test: Cytostatic activity against human HeLa cells assessed as inhibition of proliferation after 72 hrs by Coulter cell counting method; type: functional, cell-based; how it was run: as §1
[2] = tested on: Vesicular stomatitis virus; test: Antiviral activity against Vesicular stomatitis virus infected in HeLa cells assessed as inhibition of virus-induced cytopathogenicity; type: functional, organism-based
How it was run: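 HeLa cell monolayers (confluent) were infected with 100 CCID50 of VSV in the presence of serial compound concentrations. Viral cytopathicity was read when complete in untreated infected controls. EC50 is the concentration that reduced virus-induced cytopathogenicity by 50%.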

Human alphaherpesvirus 3 [3] = test: Antiviral activity against Thymidine kinase-positive Varicella-zoster virus Oka infected in HEL assessed as reduction in virus plaque formation; type: functional, organism-based; settings: Human alphaherpesvirus 3, strain Oka vaccine
How it was run: (§2)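 Confluent HEL fibroblast cultures were inoculated with 20 PFU of VZV together with varying compound concentrations. Plaque formation was recorded once complete in untreated infected controls. EC50 is the concentration that reduced viral plaque formation by 50%.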

Human alphaherpesvirus 3 [4] = test: Antiviral activity against Thymidine kinase-negative Varicella-zoster virus 07-1 infected in HEL assessed as reduction in virus plaque formation; type: functional, organism-based; settings: Human alphaherpesvirus 3, 07-1; how it was run: as §2

Compound: O=c1cnn(Cc2cn(C[C@H](OCc3ccccc3)[C@@H](O)P(=O)(OCc3ccccc3)OCc3ccccc3)nn2)c(=O)[nH]1
- inhibition [1]: inactive
- IC50 (CCRF-CEM): 71 µM
- IC50 (L1210): 78 µM
- IC50 (HeLa): 64 µM
- inhibition [2]: inactive
- EC50 (Human alphaherpesvirus 3 [3]): 63.7 µM
- EC50 (Human alphaherpesvirus 3 [4]): 70 µM
